Assay results: ChEMBL document CHEMBL4813987, “Membrane active 7-thiazoxime quinolones as novel DNA binding agents to decrease the genes expression and exert potent anti-methicillin-resistant Staphylococcus aureus activity” (Eur J Med Chem, 2021)
Activity calls are given as the source filed them. The rule behind the calls is not given here.

Key:
Pseudomonas aeruginosa [1] = assay: Antibacterial activity against Pseudomonas aeruginosa assessed as reduction in microbial growth by two fold microdilution method; type: functional
Staphylococcus aureus [2] = assay: Synergistic antibacterial activity against methicillin-resistant Staphylococcus aureus assessed as fractional inhibitory concentration index in presence of ciprofloxacin; type: functional
Method in brief: (§1)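 MIC of the test compound and of ciprofloxacin determined alone and in combination against each strain. FIC index = (MIC of A combined / MIC of A alone) + (MIC of B combined / MIC of B alone). FIC index ≤0.5 scored synergy, >0.5–2 additivity, >2 antagonism.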

Cell membrane [3] = assay: Induction of membrane depolarization in methicillin-resistant Staphylococcus aureus at MIC by DiSC35 dye-based fluorescence assay; conditions: TDE = time-dependent effect
Method in brief: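 Cytoplasmic membrane potential of MRSA probed with the fluorescent dye diSC35. Cells treated at MIC, and fluorescence intensity recorded over time against untreated cells.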

Cell membrane [4] = assay: Induction of inner membrane permeabilization in methicillin-resistant Staphylococcus aureus assessed as decrease in fluorescence intensity at 4 times MIC measured by calcein-AM dye based fluorescence analysis
Cell membrane [5] = assay: Induction of inner membrane disruption in methicillin-resistant Staphylococcus aureus assessed as decrease in green fluorescence intensity at 4 times MIC measured by calcein-AM dye based fluorescence analysis
Method in brief: (§2)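 MRSA treated at 1–4 × MIC and stained with propidium iodide and calcein-AM. Fluorescence intensity measured on a spectrofluorimeter. Dual-stain cells imaged by fluorescence microscopy, scoring red (PI) and green (calcein) cells.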

[6] = Hemolytic activity in human RBC incubated for 4 hrs by microscopic analysis relative to control; type: ADME, cell-based, Erythrocyte; conditions: red blood cells (erythrocytes), read-out: Activity
Method in brief: (§3)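 Processed red blood cells incubated with various compound concentrations (multiples of MIC) for 4 h at 37 °C in PBS; 1% Triton X-100 as positive control, PBS blank, saline control; hemolysis rate determined and cell integrity inspected by microscopy.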

DNA [7] = assay: Binding affinity to methicillin-resistant Staphylococcus aureus DNA assessed as compound-DNA complex formation by UV spectroscopy; type: nucleic-acid assay
Method in brief: (§4)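 Genomic DNA isolated from MRSA titrated with the compound. UV absorption spectra recorded in 1.0 cm quartz cells, and the binding constant derived from an equation and plot of the spectral data.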

DNA [8] = assay: Binding affinity to methicillin-resistant Staphylococcus aureus DNA assessed as maximum absorbance peak at 260 nm by UV spectroscopy; type: nucleic-acid assay; method in brief: as §4
Staphylococcus aureus [9] = assay: Additive antibacterial activity against Staphylococcus aureus ATCC 25923 assessed as fractional inhibitory concentration index in presence of ciprofloxacin; type: functional
Staphylococcus aureus [10] = assay: Antibacterial activity against Staphylococcus aureus ATCC 29213 assessed as reduction in microbial growth by two fold microdilution method; type: functional
Enterococcus faecalis = assay: Antibacterial activity against Enterococcus faecalis assessed as reduction in microbial growth by two fold microdilution method; type: functional
Escherichia coli [11] = assay: Antibacterial activity against Escherichia coli ATCC 25922 assessed as reduction in microbial growth by two fold microdilution method; type: functional
HEK-293T = assay: Cytotoxicity against human HEK293T cells assessed as increase in cell survival incubated for 24 hrs by MTT assay relative to control; type: cell-based
Method in brief: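 LO2 hepatocytes and 293T cells exposed to compound for 24 h; viability by colorimetric MTT proliferation assay, expressed as survival rate versus untreated cells.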

Klebsiella pneumoniae [12] = assay: Antibacterial activity against Klebsiella pneumonia assessed as reduction in microbial growth by two fold microdilution method; type: functional
Staphylococcus aureus [13] = assay: Antibacterial activity against Staphylococcus aureus ATCC 25923 assessed as reduction in microbial growth by two fold microdilution method; type: functional
Escherichia coli [14] = assay: Synergistic antibacterial activity against Escherichia coli assessed as fractional inhibitory concentration index in presence of ciprofloxacin; type: functional
Staphylococcus aureus [15] = assay: Bactericidal activity against methicillin-resistant Staphylococcus aureus assessed as increase in sterilization rate at 2 ug/ml measured at 6 hrs by time kill assay; type: functional, organism-based; conditions: dose 2.0 µg/ml
Method in brief: (§5)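 Time-kill kinetics: MRSA exposed to the compound at several concentrations, with ciprofloxacin as positive control. Sterilization rate followed over time up to 6 h.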

Cell membrane [16] = assay: Induction of inner membrane permeabilization in methicillin-resistant Staphylococcus aureus by propidium iodide staining based fluorescence microscopic analysis; method in brief: as §2
DNA [17] = assay: Binding affinity to methicillin-resistant Staphylococcus aureus DNA assessed as conformational changes in DNA duplex by UV spectroscopy; type: nucleic-acid assay; method in brief: as §4
Staphylococcus aureus [18] = assay: Bactericidal activity against methicillin-resistant Staphylococcus aureus assessed as increase in sterilization rate at 4 ug/ml measured at 4 hrs by time kill assay; type: functional, organism-based; conditions: dose 4.0 µg/ml; method in brief: as §5
Klebsiella pneumoniae [19] = assay: Antibacterial activity against Klebsiella pneumonia in presence of ciprofloxacin (reference value: 0.25 ug/ml); type: functional
[20] = Hemolytic activity in human RBC at 64 times MIC incubated for 4 hrs by microscopic analysis relative to control; type: ADME, cell-based, Erythrocyte; conditions: red blood cells (erythrocytes), read-out: Activity; method in brief: as §3
[21] = target: T1, DNA gyrase (Staphylococcus aureus) (UniProt P0A0K8+P20831); assay: Binding affinity to DNA gyrase in methicillin-resistant Staphylococcus aureus assessed as decrease in gyrB gene expression after 3 hrs by RT-PCR method
Staphylococcus aureus [22] = assay: Antibacterial activity against Staphylococcus aureus ATCC 25923 in presence of ciprofloxacin (reference value: 0.25 ug/ml); type: functional; method in brief: as §1
[23] = target: T1, DNA gyrase (Staphylococcus aureus); assay: Binding affinity to DNA gyrase in methicillin-resistant Staphylococcus aureus assessed as decrease in femB gene expression after 3 hrs by RT-PCR method
Erythrocyte = assay: Hemolytic activity in human RBC at 16 times MIC incubated for 4 hrs by microscopic analysis; type: ADME, cell-based; method in brief: as §3
Pseudomonas aeruginosa [24] = assay: Antibacterial activity against Pseudomonas aeruginosa ATCC 27853 assessed as reduction in microbial growth by two fold microdilution method; type: functional
[25] = target: T1, DNA gyrase (Staphylococcus aureus); assay: Binding affinity to DNA gyrase in methicillin-resistant Staphylococcus aureus assessed as decrease in mecA gene expression after 3 hrs by RT-PCR method
Cell membrane [26] = assay: Induction of inner membrane disruption in methicillin-resistant Staphylococcus aureus assessed as increase in red fluorescence intensity at 4 times MIC measured by calcein-AM dye based fluorescence analysis; method in brief: as §2
Klebsiella pneumoniae [27] = assay: Synergistic antibacterial activity against Klebsiella pneumonia assessed as fractional inhibitory concentration index in presence of ciprofloxacin; type: functional
Staphylococcus aureus [28] = assay: Antibacterial activity against Staphylococcus aureus assessed as reduction in microbial growth by two fold microdilution method; type: functional
Method in brief: (§6)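 MIC determined by the standard two-fold broth micro-dilution assay, with norfloxacin and ciprofloxacin as reference agents.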

Staphylococcus aureus [29] = assay: Antibacterial activity against methicillin-resistant Staphylococcus aureus assessed as reduction in microbial growth by two fold microdilution method; type: functional; method in brief: as §6
Staphylococcus aureus [30] = assay: Antibacterial activity against methicillin-resistant Staphylococcus aureus assessed as reduction in bacterial growth at 20 to 140 ug/ml measured after 16 passages; type: functional, organism-based; conditions: dose 20-140 µg/ml
DNA [31] = assay: Competitive binding affinity to methicillin-resistant Staphylococcus aureus DNA assessed as DNA intercalation by AO staining based assay; type: nucleic-acid assay
Method in brief: (§7)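 Competitive displacement on MRSA DNA, recorded by fluorescence in 1.0 cm quartz cells. For the AO–DNA complex, emission at 537 nm followed with increasing compound concentration. For the DAPI–DNA complex, DAPI fluorescence followed with increasing compound concentration.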

Acinetobacter baumannii = assay: Antibacterial activity against Acinetobacter baumannii assessed as reduction in microbial growth by two fold microdilution method; type: functional
DNA [32] = assay: Competitive binding affinity to methicillin-resistant Staphylococcus aureus DNA assessed as DNA intercalation by DAPI staining based assay; type: nucleic-acid assay; method in brief: as §7
Escherichia coli [33] = assay: Antibacterial activity against Escherichia coli assessed as reduction in microbial growth by two fold microdilution method; type: functional
Escherichia coli [34] = assay: Antibacterial activity against Escherichia coli in presence of ciprofloxacin (reference value: 0.25 ug/ml); type: functional
Staphylococcus aureus [35] = assay: Antibacterial activity against methicillin-resistant Staphylococcus aureus assessed as reduction in bacterial growth at 20 to 140 ug/ml measured after 16 passages in presence of ciprofloxacin; type: functional, organism-based; conditions: dose 20-140 µg/ml
Staphylococcus aureus [36] = assay: Antibacterial activity against methicillin-resistant Staphylococcus aureus in presence of ciprofloxacin (reference value: 0.25 ug/ml); type: functional; method in brief: as §1

T1 sequence (P0A0K8 2-644 limits assumed): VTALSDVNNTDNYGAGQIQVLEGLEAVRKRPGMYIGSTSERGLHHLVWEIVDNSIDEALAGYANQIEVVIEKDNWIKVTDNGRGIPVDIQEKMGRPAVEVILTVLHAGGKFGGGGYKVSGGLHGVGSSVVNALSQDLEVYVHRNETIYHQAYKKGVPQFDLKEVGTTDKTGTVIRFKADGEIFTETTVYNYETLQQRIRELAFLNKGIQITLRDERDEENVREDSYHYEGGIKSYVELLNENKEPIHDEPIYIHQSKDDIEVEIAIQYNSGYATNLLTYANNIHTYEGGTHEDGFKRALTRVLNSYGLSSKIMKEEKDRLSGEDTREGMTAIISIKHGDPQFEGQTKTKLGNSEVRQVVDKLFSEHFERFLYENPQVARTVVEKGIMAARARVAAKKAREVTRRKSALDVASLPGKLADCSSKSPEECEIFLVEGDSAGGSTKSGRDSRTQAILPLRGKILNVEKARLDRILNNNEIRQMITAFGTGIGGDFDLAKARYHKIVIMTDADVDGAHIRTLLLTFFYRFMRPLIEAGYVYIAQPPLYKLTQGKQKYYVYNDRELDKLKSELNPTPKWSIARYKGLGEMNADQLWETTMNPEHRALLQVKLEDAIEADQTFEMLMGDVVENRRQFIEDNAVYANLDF
T1 sequence (P20831 whole entry partner): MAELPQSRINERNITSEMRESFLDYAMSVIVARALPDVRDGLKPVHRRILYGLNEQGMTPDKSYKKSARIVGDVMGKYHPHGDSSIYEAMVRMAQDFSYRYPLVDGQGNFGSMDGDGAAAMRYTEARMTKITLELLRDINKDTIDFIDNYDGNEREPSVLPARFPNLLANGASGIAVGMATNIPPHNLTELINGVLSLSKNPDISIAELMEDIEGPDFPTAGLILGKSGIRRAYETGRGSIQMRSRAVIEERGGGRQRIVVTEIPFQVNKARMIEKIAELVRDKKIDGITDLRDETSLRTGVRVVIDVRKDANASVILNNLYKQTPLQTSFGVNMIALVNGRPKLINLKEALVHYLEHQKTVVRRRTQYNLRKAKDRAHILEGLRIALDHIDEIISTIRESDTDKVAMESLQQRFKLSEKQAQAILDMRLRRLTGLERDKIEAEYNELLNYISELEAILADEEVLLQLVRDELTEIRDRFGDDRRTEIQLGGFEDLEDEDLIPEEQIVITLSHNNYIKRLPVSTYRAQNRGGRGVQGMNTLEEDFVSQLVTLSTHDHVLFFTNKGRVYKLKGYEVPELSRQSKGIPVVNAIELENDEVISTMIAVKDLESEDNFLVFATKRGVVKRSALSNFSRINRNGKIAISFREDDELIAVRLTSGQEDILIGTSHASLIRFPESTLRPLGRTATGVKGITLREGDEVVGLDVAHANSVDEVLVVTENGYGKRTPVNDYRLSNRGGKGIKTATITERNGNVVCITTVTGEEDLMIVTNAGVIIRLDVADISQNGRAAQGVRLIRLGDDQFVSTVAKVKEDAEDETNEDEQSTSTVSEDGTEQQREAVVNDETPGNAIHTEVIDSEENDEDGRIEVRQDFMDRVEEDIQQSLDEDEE

COC(=O)CO/N=C(\CN1CCN(c2cc3c(cc2F)c(=O)c(C(=O)O)cn3C2CC2)CC1)c1nccs1
MIC (Pseudomonas aeruginosa [1]): 0.25 mg/L
FIC (Staphylococcus aureus [2]): 0.5
Activity (Cell membrane [3]): Tde
Activity (Cell membrane [4]): Active
Activity (Cell membrane [5]): Active
hemolysis at 4 h [6]: < 3%
Activity (DNA [7]): Active
Activity (DNA [8]): Active
FIC (Staphylococcus aureus [9]): 1.5
MIC (Staphylococcus aureus [10]): 0.25 mg/L
MIC (Enterococcus faecalis): 0.25 mg/L
MIC (Escherichia coli [11]): 0.25 mg/L
Activity (HEK-293T): > 90%
MIC (Klebsiella pneumoniae [12]): 0.25 mg/L
MIC (Staphylococcus aureus [13]): 0.25 mg/L
FIC (Escherichia coli [14]): 0.3125
Activity (Staphylococcus aureus [15]): Active
Activity (Cell membrane [16]): Dose-Dependent Effect
Activity (DNA [17]): Active
Activity (Staphylococcus aureus [18]): Active
MIC (Klebsiella pneumoniae [19]): 0.0625 mg/L
hemolysis at 4 h, 64 times MIC [20]: < 5%
Activity [21]: Active
MIC (Staphylococcus aureus [22]): 0.25 mg/L
Activity [23]: Active
Activity (Erythrocyte): Non-Toxic
MIC (Pseudomonas aeruginosa [24]): 0.25 mg/L
Activity [25]: inactive
Activity (Cell membrane [26]): Active
FIC (Klebsiella pneumoniae [27]): 0.3125
MIC (Staphylococcus aureus [28]): 0.25 mg/L
MIC (Staphylococcus aureus [29]): 0.25 mg/L
Activity (Staphylococcus aureus [30]): Active
Activity (DNA [31]): Active
MIC (Acinetobacter baumannii): 0.25 mg/L
Activity (DNA [32]): Active
MIC (Escherichia coli [33]): 1 mg/L
MIC (Escherichia coli [34]): 0.0625 mg/L
Activity (Staphylococcus aureus [35]): inactive
MIC (Staphylococcus aureus [36]): 0.125 mg/L
